Measured values: paper PMC5333931 (ACS chemical neuroscience, 2016)

How the values were obtained:
GIRK4* channel = target: T1, GIRK4* channel (Homo sapiens, UniProt P48544, S143T); assay: TEVC, oocytes expressing GIRK4* alone versus GIRK4* and 5-HT2A receptors; type: cell-based; conditions: 50 µM or higher; suggests direct inhibition of GIRK4* channel
T1 sequence (P48544 1-419 S143T): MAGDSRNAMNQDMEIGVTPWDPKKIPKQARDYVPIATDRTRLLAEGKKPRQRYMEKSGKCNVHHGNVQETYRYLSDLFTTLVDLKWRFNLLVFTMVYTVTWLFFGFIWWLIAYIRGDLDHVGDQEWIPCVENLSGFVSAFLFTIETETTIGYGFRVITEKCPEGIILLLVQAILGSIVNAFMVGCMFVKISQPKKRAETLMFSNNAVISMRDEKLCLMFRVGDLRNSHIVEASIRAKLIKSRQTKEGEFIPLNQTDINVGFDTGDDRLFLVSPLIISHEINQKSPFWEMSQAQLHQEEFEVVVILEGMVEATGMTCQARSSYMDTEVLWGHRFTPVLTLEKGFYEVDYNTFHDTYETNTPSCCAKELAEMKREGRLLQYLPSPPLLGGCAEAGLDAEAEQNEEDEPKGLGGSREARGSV

5-HT2A receptors [1] = target: T2, 5-HT2A receptors (Homo sapiens, UniProt P28223); assay: Intracellular Ca2+ release; type: cell-based
T2 sequence (P28223 whole entry): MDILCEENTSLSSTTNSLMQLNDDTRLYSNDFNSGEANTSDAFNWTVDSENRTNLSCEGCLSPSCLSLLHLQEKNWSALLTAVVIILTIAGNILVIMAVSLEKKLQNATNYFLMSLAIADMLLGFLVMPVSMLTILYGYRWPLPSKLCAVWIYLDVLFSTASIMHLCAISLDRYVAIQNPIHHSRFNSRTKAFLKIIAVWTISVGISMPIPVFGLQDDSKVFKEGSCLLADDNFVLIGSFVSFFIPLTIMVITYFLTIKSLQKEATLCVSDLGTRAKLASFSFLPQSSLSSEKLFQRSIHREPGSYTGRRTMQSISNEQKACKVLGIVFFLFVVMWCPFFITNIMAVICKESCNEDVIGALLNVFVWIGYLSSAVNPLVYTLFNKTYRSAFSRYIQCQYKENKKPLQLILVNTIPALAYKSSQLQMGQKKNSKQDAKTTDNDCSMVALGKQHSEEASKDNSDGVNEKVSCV

5-HT2A receptors [2] = target: T2, 5-HT2A receptors; assay: [3H]ketanserin competition binding in HEK293 cell membrane preparations; conditions: for fold lower binding affinity than risperidone (1): [3H]ketanserin, HEK293 membranes
5-HT2A receptors [3] = target: T2, 5-HT2A receptors; type: cell-based; conditions: 10 µM compound, 1 µM 5-HT, TEVC
5-HT2A receptors [4] = target: T2, 5-HT2A receptors; assay: TEVC, compounds alone; type: cell-based
Procedure, shortened: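 Xenopus oocytes were injected with 2 ng 5-HT2A receptor plus 2 ng GIRK4* and held at 18 °C for 1–4 days. Basal GIRK4* current was taken per trace as the inward current difference with versus without 3 mM BaCl2. Read-out was current inhibition.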

5-HT2 receptor [5] = conditions: rats, drug discrimination; cited from earlier work
5-HT2 receptor [6] = conditions: 5-HT-induced inositol phosphate production; cited from earlier work

Structure (SMILES)	current inhibition in oocytes expressing GIRK4* alone versus GIRK4* and 5-HT2A receptors (GIRK4* channel)	IC50 (5-HT2A receptors [1]) [µM]	Ki (5-HT2A receptors [2]) [µM]	antagonism of 5-HT responses at highest concentration tested (5-HT2A receptors [3])	concentration yielding significant current inhibition by compound alone (5-HT2A receptors [4]; oocytes, no 5-HT) [µM]	binding affinity relative to risperidone (5-HT2A receptors [2])	fold lower binding affinity than risperidone (1) (5-HT2A receptors [2])	antagonist action in vivo (5-HT2 receptor [5])	antagonist action in vitro (5-HT2 receptor [6])	agonism of compound alone (5-HT2A receptors [4]; concentrations tested up to 50 µM)
Cl.O=C(CCCN1CCC(c2noc3cc(F)ccc23)CC1)N1CCCCC1 [compound 2, 4-(4-(6-Fluorobenzisoxazol-3-yl)piperidin-1-yl)-1-(piperidin-1-yl)butan-1-one Hydrochloride]	no significant differences	16.7 ± 1.39	0.0398	–	–	–	–	–	–	–
Cl.Fc1ccc2c(C3CCN(CCCCN4CCCCC4)CC3)noc2c1 [compound 3]	no significant differences	–	–	no significant effects	≥ 5	–	–	–	–	–
CN1CCC(c2noc3cc(F)ccc23)CC1.Cl [compound 4, 6-Fluoro-3-(1-methylpiperidin-4-yl)benzisoxazole Hydrochloride]	–	7.4 ± 1.45	–	significant inhibition	–	half that of risperidone	2- to 8 fold	–	–	–
Fc1ccc2c(C3CCNCC3)noc2c1 [compound 5, 6-fluoro-3-(piperidin-4-yl)benzisoxazole]	–	20.1 ± 2.24	–	significant inhibition	–	–	13.5 fold	potent 5-HT2 receptor antagonist	potent 5-HT2 receptor antagonist	did not exhibit significant agonism
